Test results published in ChEMBL document CHEMBL1764993, “Synthesis and biological evaluation of novel irreversible serine protease inhibitors using amino acid based sulfonyl fluorides as an electrophilic trap” (Bioorg Med Chem, 2011).
Calls of active or inactive are those of the source. The calls are words filed in the database; no cut-off is given here.

Columns and labels:
[1] = Inhibition of chymotrypsin assessed as p-nitroaniline release after 30 mins pre-incubated with compound for 1 hr before addition of Bz-L-Tyr-pNA as a substrate by calorimetric assay
Method in brief: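 Chymotrypsin (commercial, used as received) pre-incubated 1 h with inhibitor in DMSO in sodium phosphate 0.05 M pH 7.0; aliquot then added to Bz-L-Tyr-pNA. Final: enzyme 1.0 µM, substrate 0.25 mM; DMSO controls. p-Nitroaniline release read at 405 nm for 30 min at rt to give residual activity. Triplicate or quadruplicate.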

Papain (Carica papaya) = molecular target: T1, Papain (Carica papaya) (UniProt P00784); test: Inhibition of papaya papain assessed as p-nitroaniline release at 2.5 uM after 1 hr pre-inhibition using Bz-L-Tyr-pNA as a substrate by calorimetric assay
T1 sequence (whole entry): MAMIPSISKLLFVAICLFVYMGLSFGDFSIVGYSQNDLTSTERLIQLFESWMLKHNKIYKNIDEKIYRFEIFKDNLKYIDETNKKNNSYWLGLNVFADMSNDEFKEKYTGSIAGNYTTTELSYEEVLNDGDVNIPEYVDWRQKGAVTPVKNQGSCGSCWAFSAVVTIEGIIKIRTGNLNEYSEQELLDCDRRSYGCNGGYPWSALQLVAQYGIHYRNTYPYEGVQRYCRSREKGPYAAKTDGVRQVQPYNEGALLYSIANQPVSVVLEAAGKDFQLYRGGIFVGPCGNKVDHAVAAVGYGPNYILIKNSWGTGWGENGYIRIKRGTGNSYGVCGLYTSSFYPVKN

[2] = Inhibition of chymotrypsin assessed as p-nitroaniline release measured for 15 mins using Bz-L-Tyr-pNA as a substrate by Dixon plot analysis
Method in brief: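 Ki from Dixon plots: chymotrypsin (final 0.5 µM) in sodium phosphate 0.05 M pH 7.0 with Bz-L-Tyr-pNA at 0.15–0.25 mM and inhibitor at 7.81, 15.63 or 31.25 µM (final), no preincubation. p-Nitroaniline read directly at 405 nm for 15 min; DMSO controls; quadruplicate.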

[3] = Inhibition of chymotrypsin assessed as p-nitroaniline release at 20 uM measured at every 6 mins for 15 mins using Bz-L-Tyr-pNA as a substrate
Method in brief: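 kinact: chymotrypsin mixed with inhibitor in sodium phosphate 0.05 M pH 7.0; aliquots moved into Bz-L-Tyr-pNA wells at 0–5 min, then all read at 405 nm for 15 min. Final enzyme 0.5 µM, substrate 250 µM, inhibitor 20 µM. Residual activity plotted against preincubation time.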

| Compound | Activity [1] | Activity (Papain (Carica papaya)) | Ki [2] | Ki ([2]; read-out: Ki) | Kinact [3] |
| --- | --- | --- | --- | --- | --- |
| O=C(N[C@@H](Cc1ccccc1)CS(=O)(=O)F)OCc1ccccc1 | Active | Active |  |  |  |
| CC(C)C[C@@H](CS(=O)(=O)F)NC(=O)OCc1ccccc1 | Active | Active |  |  |  |
| C[C@@H](CS(=O)(=O)F)NC(=O)OCc1ccccc1 | Active | Active | Not Active |  |  |
| CC(C)[C@@H](CS(=O)(=O)F)NC(=O)OCC1c2ccccc2-c2ccccc21 | Active |  |  |  |  |
| O=S(=O)(F)Cc1ccccc1 [PHENYLMETHYLSULFONYLFLUORIDE] |  |  |  | 13 µM | 0.32 min⁻¹ |
| O=C(NCCS(=O)(=O)F)OCc1ccccc1 | Active | Active |  |  |  |
